# How the values were obtained:
# Adenosine receptor A2b = molecular target: T1, Adenosine receptor A2b (Homo sapiens, UniProt P29275); test: Displacement of [3H]DPCPX from human adenosine A2B receptor expressed in HEK293 cell membranes after 30 mins
# T1 sequence (P29275 whole entry): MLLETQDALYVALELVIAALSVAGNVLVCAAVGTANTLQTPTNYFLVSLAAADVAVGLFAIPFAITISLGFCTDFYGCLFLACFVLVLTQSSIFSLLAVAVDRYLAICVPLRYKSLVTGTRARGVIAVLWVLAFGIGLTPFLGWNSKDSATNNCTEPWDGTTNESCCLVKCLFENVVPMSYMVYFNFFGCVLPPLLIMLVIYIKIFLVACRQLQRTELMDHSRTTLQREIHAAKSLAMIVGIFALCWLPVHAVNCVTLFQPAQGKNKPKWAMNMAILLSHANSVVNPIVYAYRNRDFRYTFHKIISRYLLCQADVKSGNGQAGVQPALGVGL
# [1] = molecular target: T2, Adenosine receptor A1 (Homo sapiens) (UniProt P30542); test: Displacement of [3H]DPCPX from human adenosine A1 receptor expressed in CHO cell membranes at 1 uM after 60 mins
# T2 sequence (whole entry): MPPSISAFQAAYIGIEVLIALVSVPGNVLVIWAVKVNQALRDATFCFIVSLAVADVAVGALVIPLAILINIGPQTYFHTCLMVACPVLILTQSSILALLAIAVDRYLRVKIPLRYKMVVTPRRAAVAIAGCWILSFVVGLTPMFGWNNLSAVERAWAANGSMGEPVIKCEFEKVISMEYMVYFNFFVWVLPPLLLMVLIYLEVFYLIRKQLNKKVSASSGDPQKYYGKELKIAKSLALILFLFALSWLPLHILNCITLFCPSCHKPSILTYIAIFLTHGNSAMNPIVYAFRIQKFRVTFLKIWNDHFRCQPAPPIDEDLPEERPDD
# Procedure, shortened: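 Membranes from CHO cells expressing human A1 receptor, labelled with 2 nM [3H]DPCPX. Nonspecific binding defined with 10 μM R-PIA. Incubated 25 °C, 60 min. Percent inhibition of specific binding at 1 μM, average of n = 2.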
# [2] = molecular target: Adenosine receptor A2a (Homo sapiens) (UniProt P29274); test: Displacement of [3H]4-(2-[7-amino-2-(2-furyl)[1,2,4]triazolo[2,3-a][1,3,5]triazin-5-ylamino]ethyl)phenol from human adenosine A2A receptor expressed in human Hela cell membranes at 1 uM after 30 mins
# Chain of Adenosine receptor A2a (Homo sapiens) (P29274 whole entry): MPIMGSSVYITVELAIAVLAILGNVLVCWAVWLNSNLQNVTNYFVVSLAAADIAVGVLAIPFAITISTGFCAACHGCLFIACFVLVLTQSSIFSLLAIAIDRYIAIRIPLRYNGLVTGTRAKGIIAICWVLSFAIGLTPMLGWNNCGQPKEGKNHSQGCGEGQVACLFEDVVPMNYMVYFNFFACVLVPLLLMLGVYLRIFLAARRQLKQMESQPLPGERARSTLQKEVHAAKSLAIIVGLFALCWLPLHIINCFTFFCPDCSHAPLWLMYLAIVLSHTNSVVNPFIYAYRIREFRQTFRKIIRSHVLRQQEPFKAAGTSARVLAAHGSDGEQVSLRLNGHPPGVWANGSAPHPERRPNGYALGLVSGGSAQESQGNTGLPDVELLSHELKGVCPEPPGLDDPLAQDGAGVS
# Procedure, shortened: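 Membranes from HeLa cells expressing human A2A receptor, labelled with 3 nM radioligand. Nonspecific binding defined with 50 μM NECA. Incubated 25 °C, 30 min. Percent inhibition of specific binding at 1 μM, average of n = 2.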
# [3] = molecular target: T3, Adenosine receptor A3 (Homo sapiens) (UniProt P0DMS8); test: Displacement of [3H]NECA from human adenosine A3 receptor expressed in human Hela cell membranes at 1 uM after 180 mins
# T3 sequence (whole entry): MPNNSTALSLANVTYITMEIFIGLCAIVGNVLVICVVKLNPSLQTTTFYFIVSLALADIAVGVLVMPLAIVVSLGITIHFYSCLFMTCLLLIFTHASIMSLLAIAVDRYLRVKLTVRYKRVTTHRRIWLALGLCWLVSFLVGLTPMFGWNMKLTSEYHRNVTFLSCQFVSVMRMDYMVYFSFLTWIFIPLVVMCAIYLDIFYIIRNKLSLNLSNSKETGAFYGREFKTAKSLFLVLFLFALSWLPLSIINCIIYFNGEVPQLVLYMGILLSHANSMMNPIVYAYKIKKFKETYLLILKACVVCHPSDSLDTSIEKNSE
# Procedure, shortened: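 Membranes from HeLa cells expressing human A3 receptor, labelled with 30 nM [3H]NECA. Nonspecific binding defined with 100 μM R-PIA. Incubated 25 °C, 180 min. Percent inhibition of specific binding at 1 μM, average of n = 2.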
# [4] = molecular target: T4, Adenosine receptor A2b (Homo sapiens) (UniProt P29275); test: Displacement of [3H]DPCPX from human adenosine A2B receptor expressed in HEK293 cell membranes at 1 uM after 30 mins
# T4 sequence (whole entry): T1 sequence (P29275 whole entry)
# Procedure, shortened: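 HEK-293 membranes expressing human A2B receptor, labelled with 35 nM [3H]DPCPX. Nonspecific binding with 400 μM NECA. 25 °C, 30 min. Percent inhibition of specific binding at 1 μM, average of n = 2.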
# [5] = molecular target: T4, Adenosine receptor A2b (Homo sapiens); test: Antagonist activity at human adenosine A2B receptor expressed in HEK293 cell […] assessed as inhibition of NECA-stimulated cAMP accumulation preincubated for 15 mins followed by NECA stimulation for 15 mins by enzyme immunoassay; assay type: functional, cell-based
# Procedure, shortened: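 Whole HEK-293 cells transfected with human A2B receptor, grown at 37 °C, 5% CO2 in EMEM F-12 with 10% FCS and 1% L-glutamine. Washed, then preincubated 15 min at 37 °C in EMEM-F12/25 mM HEPES pH 7.4 with 30 μM rolipram plus test compound. Stimulated with 10 μM NECA for 15 min. Lysed, intracellular cAMP read by enzyme immunoassay at 450 nm. KB derived from IC50 by the Leff and Dougall method. n = 3, each in duplicate.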
Compound,Ki (Adenosine receptor A2b) [nM],inhibition [1] [%],inhibition [2] [%],inhibition [3] [%],inhibition [4] [%],Kb [5] [nM]
CC1=C(C(=O)OC(C)C)C(C2CCCC2)NC(=O)N1 (stereo unspecified),,1,1,7,3,
CCOC(=O)C1=C(C)NC(=O)NC1C1CCCC1 (stereo unspecified),,3,1,18,2,
CCOC(=O)C1=C(C)NC(=O)NC1c1ccccc1 (stereo unspecified),,1,10,2,2,
CCOC(=O)C1=C(C)NC(=O)NC1c1cccs1 (stereo unspecified),,1,,1,44,
CCOC(=O)C1=C(C)NC(=O)NC1c1ccsc1 (stereo unspecified),,22,39,24,,
CCOC(=O)C1=C(C)N/C(=N\C#N)NC1c1ccoc1 (racemic),102,28,31,14,,
CCOC(=O)C1=C(C)N/C(=N\C#N)NC1c1cccs1 (racemic),51,26,33,3,,
CCOC(=O)C1=C(C)N/C(=N\C#N)NC1c1ccsc1 (racemic),461,29,30,23,,
CC1=C(C(=O)OC(C)C)C(c2cccs2)N/C(=N/C#N)N1 (racemic),349,31,16,27,,
CC1=C(C(=O)OC(C)C)C(c2ccsc2)N/C(=N/C#N)N1 (racemic),647,11,18,13,,
CC1=C(C(=O)OC(C)C)C(C2CCCC2)N/C(=N/C#N)N1 (racemic),,3,5,3,11,
CC1=C(C(=O)OC(C)C)C(c2ccccc2)N/C(=N/C#N)N1 (racemic),,20,12,6,32,
CCOC(=O)C1=C(C)N/C(=N\C#N)NC1C1CCCC1 (racemic),,11,10,4,19,
CCOC(=O)C1=C(C)N/C(=N\C#N)NC1c1ccccc1 (racemic),,18,13,13,25,

# Next, values leading:
Ki (Adenosine receptor A2b) [nM],inhibition [1] [%],inhibition [2] [%],inhibition [3] [%],inhibition [4] [%],Kb [5] [nM],Compound
15.1,2,4,4,,,CC1=C(C(=O)OC(C)C)[C@@H](c2ccco2)N/C(=N/C#N)N1
,2,1,2,2,,CC1=C(C(=O)OC(C)C)C(c2ccccc2)NC(=O)N1 (stereo unspecified)
,20,30,1,,,CC1=C(C(=O)OC(C)C)C(c2ccco2)NC(=O)N1 (stereo unspecified)
,,,1,,,CC1=C(C(=O)OC(C)C)C(c2ccsc2)NC(=O)N1 (stereo unspecified)
,18,10,1,23,,CC1=C(C(=O)OC(C)C)[C@H](c2ccco2)N/C(=N/C#N)N1
,18,41,,,,CCOC(=O)C1=C(C)NC(=O)NC1c1ccco1 (stereo unspecified)
,,39,,,,CCOC(=O)C1=C(C)NC(=O)NC1c1ccoc1 (stereo unspecified)
24.3,21,19,4,,116,CC1=C(C(=O)OC(C)C)C(c2ccco2)N/C(=N/C#N)N1 (racemic)
900,27,20,20,,,CCOC(=O)C1=C(C)N/C(=N\C#N)NC1c1ccco1 (racemic)
59.4,34,25,41,,,CC1=C(C(=O)OC(C)C)C(c2ccoc2)N/C(=N/C#N)N1 (racemic)

# Source: ChEMBL document CHEMBL4049429, “Enantiospecific Recognition at the A2B Adenosine Receptor by Alkyl 2-Cyanoimino-4-substituted-6-methyl-1,2,3,4-tetrahydropyrimidine-5-carboxylates” (J Med Chem, 2017)
